According to ChEMBL document CHEMBL4007439, “Design, Synthesis, and Evaluation of a Novel Series of Oxadiazine Gamma Secretase Modulators for Familial Alzheimer's Disease” (J Med Chem, 2017):
≈ marks a conversion by molar mass, not a printed value. Calls of active or inactive are those of the source. No cut-off for these calls is given here.

Assays:
[1] = molecular target: T1, Cytochrome P450 2C8 (Homo sapiens, UniProt P10632); assay: Inhibition of CYP2C8 (unknown origin); format: ADME
T1 sequence (P10632 whole entry): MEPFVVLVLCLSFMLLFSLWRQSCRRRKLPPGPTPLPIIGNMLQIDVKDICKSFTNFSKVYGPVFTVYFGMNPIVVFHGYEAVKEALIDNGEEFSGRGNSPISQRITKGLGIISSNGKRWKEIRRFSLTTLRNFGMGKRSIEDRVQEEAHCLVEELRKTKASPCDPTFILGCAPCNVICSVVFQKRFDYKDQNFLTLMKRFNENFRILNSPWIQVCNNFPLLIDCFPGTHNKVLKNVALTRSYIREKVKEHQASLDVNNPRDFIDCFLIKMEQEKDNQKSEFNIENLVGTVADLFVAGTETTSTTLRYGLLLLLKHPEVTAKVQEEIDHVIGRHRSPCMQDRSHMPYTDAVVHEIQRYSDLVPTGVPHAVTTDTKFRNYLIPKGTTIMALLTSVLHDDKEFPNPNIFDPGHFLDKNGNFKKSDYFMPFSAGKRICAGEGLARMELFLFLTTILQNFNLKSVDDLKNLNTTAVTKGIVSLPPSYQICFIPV

[2] = molecular target: T2, Cytochrome P450 3A4 (Homo sapiens, UniProt P08684); assay: Inhibition of CYP3A4 (unknown origin); format: ADME
T2 sequence (P08684 whole entry): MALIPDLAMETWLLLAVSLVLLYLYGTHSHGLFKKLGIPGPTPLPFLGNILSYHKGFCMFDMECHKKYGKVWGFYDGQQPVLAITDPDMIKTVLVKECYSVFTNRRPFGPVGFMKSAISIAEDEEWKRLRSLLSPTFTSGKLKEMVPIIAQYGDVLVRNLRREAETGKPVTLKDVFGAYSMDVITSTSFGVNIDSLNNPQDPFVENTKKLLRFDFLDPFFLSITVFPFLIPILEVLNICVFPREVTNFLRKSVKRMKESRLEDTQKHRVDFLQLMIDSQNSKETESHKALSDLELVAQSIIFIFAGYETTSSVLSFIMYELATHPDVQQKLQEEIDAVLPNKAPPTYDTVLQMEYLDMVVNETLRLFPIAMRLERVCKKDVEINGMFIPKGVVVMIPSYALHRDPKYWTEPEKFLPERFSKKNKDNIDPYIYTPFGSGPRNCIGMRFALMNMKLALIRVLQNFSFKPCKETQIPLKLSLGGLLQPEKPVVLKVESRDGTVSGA

[3] = Aqueous solubility of compound in phosphate buffer at pH 7.4 after 90 mins; format: physicochemical
Summary of the method: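 Kinetic solubility method in pH 7.4 phosphate buffer, incubated 90 min at room temperature.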

[4] = Permeability from apical to basolateral side in human Caco2 cells; format: ADME, cell-based; details: Caco-2, read-out: permeability
Summary of the method: (§1)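 Caco-2 monolayer assay; apical-to-basolateral permeability (cm/s) and efflux ratio used to judge P-gp efflux potential.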

[5] = Ratio of drug level in brain to plasma in mouse at 30 mg/kg, po measured at 6 hrs post dose; format: ADME, organism-based; details: read-out: BPR
Summary of the method: (§2)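 Single oral dose of 30 mg/kg; brain (mouse, rat) and rat CSF Aβ42 and Aβ37 measured 6 h post-dose, expressed relative to vehicle; total and free brain drug levels and brain:plasma ratio taken at the same time.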

[6] = molecular target: Cytochrome P450 2C9 (Homo sapiens, UniProt P11712); assay: Inhibition of CYP2C9 (unknown origin); format: ADME
Sequence of Cytochrome P450 2C9 (P11712 whole entry): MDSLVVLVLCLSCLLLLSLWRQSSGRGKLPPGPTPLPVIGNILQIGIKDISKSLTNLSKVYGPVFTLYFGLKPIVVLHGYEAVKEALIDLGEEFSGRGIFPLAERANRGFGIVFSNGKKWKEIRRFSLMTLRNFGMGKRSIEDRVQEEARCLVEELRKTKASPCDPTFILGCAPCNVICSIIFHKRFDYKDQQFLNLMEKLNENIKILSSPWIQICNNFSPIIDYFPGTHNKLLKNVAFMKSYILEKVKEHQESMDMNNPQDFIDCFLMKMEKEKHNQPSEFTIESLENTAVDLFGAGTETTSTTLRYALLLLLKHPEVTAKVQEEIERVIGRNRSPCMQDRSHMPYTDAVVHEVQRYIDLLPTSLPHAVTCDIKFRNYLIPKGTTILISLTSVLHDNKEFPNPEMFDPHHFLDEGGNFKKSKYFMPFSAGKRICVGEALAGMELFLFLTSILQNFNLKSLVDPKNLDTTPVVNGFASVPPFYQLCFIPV

[7] = tested on: Brain; assay: Unbound drug level in mouse brain at 30 mg/kg, po measured at 6 hrs post dose; format: ADME, organism-based; details: in vivo; summary of the method: as §2
[8] = tested on: Rattus norvegicus; assay: Increase in amyloid beta 37 levels in rat brain at 30 mg/kg, po measured at 6 hrs post dose by ELISA relative to control; format: functional; summary of the method: as §2
[9] = Unbound intrinsic clearance in rat hepatocytes; format: ADME, cell-based, Hepatocyte
[10] = tested on: Rattus norvegicus; assay: Increase in amyloid beta 37 levels in rat CSF at 30 mg/kg, po measured at 6 hrs post dose by ELISA relative to control; format: functional; summary of the method: as §2
[11] = molecular target: Cytochrome P450 2D6 (Homo sapiens, UniProt P10635); assay: Inhibition of CYP2D6 (unknown origin); format: ADME
Sequence of Cytochrome P450 2D6 (P10635 whole entry): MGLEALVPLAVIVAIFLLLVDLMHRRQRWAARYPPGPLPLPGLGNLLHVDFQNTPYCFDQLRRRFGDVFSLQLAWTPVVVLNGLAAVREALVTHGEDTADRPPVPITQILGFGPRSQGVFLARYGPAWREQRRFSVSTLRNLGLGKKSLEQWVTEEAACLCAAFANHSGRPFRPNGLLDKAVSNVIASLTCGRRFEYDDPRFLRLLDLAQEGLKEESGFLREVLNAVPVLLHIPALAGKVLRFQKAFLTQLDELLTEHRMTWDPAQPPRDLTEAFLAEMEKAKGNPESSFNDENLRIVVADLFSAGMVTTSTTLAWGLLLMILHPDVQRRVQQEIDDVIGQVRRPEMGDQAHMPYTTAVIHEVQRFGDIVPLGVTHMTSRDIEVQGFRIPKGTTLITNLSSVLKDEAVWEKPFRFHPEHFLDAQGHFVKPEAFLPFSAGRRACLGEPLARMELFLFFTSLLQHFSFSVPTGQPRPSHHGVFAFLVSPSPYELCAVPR

[12] = tested on: Rattus norvegicus; assay: Reduction in amyloid beta 42 levels in rat brain at 30 mg/kg, po measured at 6 hrs post dose by ELISA; format: functional; summary of the method: as §2
[13] = molecular target: T2, Cytochrome P450 3A4; assay: Time dependent inhibition of CYP3A4 (unknown origin) at 5 to 25 uM; format: ADME
[14] = molecular target: Voltage-gated inwardly rectifying potassium channel KCNH2 (Homo sapiens, UniProt Q12809); assay: Inhibition of human ERG by patch clamp assay
Sequence of Voltage-gated inwardly rectifying potassium channel KCNH2 (Q12809 whole entry): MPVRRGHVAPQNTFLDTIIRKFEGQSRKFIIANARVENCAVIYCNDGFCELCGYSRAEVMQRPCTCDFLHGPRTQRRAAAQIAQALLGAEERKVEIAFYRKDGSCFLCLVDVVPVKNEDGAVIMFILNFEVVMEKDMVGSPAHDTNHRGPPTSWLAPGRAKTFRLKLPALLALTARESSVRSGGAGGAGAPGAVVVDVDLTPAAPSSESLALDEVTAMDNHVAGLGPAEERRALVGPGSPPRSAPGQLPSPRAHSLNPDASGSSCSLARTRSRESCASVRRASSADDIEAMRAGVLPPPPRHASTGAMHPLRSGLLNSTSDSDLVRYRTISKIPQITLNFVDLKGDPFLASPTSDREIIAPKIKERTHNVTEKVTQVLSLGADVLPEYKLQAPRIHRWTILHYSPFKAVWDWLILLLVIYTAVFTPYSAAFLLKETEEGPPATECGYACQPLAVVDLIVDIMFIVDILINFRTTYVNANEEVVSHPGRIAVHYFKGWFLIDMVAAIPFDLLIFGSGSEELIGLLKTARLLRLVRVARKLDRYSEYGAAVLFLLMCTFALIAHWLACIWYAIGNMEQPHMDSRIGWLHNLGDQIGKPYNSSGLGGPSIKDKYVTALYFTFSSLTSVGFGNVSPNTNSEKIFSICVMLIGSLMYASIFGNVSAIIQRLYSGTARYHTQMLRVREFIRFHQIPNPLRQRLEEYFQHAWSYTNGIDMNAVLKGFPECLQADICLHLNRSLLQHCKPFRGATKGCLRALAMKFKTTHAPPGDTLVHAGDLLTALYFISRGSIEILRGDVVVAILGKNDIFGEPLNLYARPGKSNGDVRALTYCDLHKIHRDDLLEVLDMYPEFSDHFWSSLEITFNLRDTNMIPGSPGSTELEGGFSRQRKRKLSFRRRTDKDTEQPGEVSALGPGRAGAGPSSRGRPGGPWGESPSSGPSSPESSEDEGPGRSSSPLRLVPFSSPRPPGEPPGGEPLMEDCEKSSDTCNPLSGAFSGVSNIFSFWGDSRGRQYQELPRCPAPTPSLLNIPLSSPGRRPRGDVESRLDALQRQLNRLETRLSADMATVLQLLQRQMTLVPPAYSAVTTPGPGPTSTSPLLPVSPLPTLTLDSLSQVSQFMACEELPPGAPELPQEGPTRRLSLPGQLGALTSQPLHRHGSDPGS
Summary of the method: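 Functional patch clamp assay of hERG current; IC50 derived.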

[15] = tested on: Cynomolgus monkey; assay: Oral bioavailability in Cynomolgus monkey at 10 mg/kg; format: ADME, organism-based, Macaca fascicularis; details: in vivo
Summary of the method: (§3)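 Oral dosing; AUC and Cmax taken from the p.o. administration; bioavailability (%F) calculated from p.o. and i.v. data.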

[16] = molecular target: Cytochrome P450 2C19 (Homo sapiens, UniProt P33261); assay: Inhibition of CYP2C19 (unknown origin); format: ADME
Sequence of Cytochrome P450 2C19 (P33261 whole entry): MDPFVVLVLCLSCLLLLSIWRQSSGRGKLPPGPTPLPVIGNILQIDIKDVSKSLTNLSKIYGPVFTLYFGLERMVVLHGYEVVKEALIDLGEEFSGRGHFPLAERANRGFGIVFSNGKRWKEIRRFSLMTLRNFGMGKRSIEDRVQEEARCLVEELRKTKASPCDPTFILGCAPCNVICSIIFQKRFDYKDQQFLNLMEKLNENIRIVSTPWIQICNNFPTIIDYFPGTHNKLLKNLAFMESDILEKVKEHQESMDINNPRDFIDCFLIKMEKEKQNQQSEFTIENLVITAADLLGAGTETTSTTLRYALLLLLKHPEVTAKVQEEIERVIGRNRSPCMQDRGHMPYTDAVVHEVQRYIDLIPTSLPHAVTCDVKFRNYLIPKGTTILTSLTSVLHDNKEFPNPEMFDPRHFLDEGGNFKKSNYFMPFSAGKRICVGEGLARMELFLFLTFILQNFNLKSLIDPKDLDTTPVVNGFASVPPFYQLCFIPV

[17] = tested on: Cynomolgus monkey; assay: AUClast in Cynomolgus monkey at 10 mg/kg, po; format: ADME, organism-based, Macaca fascicularis; set-up: dose 10 mg/kg, route oral, time 0 - last; details: in vivo; summary of the method: as §3
[18] = Cmax in Cynomolgus monkey at 10 mg/kg, po; format: ADME, organism-based, Macaca fascicularis; set-up: dose 10 mg/kg, route oral; details: in vivo; summary of the method: as §3
[19] = Clearance in Wistar rat at 1 mg/kg, iv; format: ADME, organism-based; details: in vivo
Summary of the method: (§4)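 Intravenous dosing at 1 mg/kg; half-life, steady-state volume of distribution and clearance derived from the i.v. administration.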

[20] = AUClast in Wistar rat at 10 mg/kg, po; format: ADME, organism-based; set-up: dose 10 mg/kg, route oral, time 0 - last; details: in vivo; summary of the method: as §3
[21] = Half life in Cynomolgus monkey at 1 mg/kg, iv; format: ADME, organism-based, Macaca fascicularis; details: in vivo; summary of the method: as §4
[22] = Cytotoxicity against human HepG2 cells assessed as reduction in cell viability by measuring ATP; details: read-out: TC50 (the source's name)
[23] = tested on: Mus musculus; assay: Decrease in amyloid beta 42 in mouse brain at 30 mg/kg, po administered as single dose after 0.5 to 24 hrs; format: functional
[24] = tested on: TK6; assay: Genotoxicity in p53-competent human TK6 cells in presence of S9 fraction by GADD45alpha GFP reporter assay; format: toxicity, cell-based
Summary of the method: (§5)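 GreenScreen GADD45alpha-GFP reporter assay in human cells, run externally.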

[25] = Volume of distribution at steady state in Wistar rat at 1 mg/kg, iv; format: ADME, organism-based; details: in vivo, read-out: Vdss; summary of the method: as §4
[26] = tested on: Mus musculus; assay: Decrease in amyloid beta 42 AUC(1 to 24 hrs) in mouse brain at 30 mg/kg, po administered as single dose after 0.5 to 24 hrs; format: functional
[27] = tested on: Mus musculus; assay: Increase in amyloid beta 37 levels in mouse brain at 30 mg/kg, po measured at 6 hrs post dose by ELISA relative to control; format: functional; summary of the method: as §2
[28] = Total drug level in mouse brain at 30 mg/kg, po measured at 6 hrs post dose; format: ADME, organism-based; details: read-out: Drug uptake; summary of the method: as §2
[29] = tested on: Mus musculus; assay: Reduction in amyloid beta 42 levels in mouse brain at 30 mg/kg, po measured at 6 hrs post dose by ELISA; format: functional; summary of the method: as §2
[30] = Modulation of gamma-secretase in human H4 cells expressing human APP751 assessed as inhibition of amyloid beta 42 production incubated overnight by sandwich ELISA; format: cell-based
Summary of the method: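 Aβ42 EC50 in H4 cells overexpressing WT human APP751; each value is the average of n > 2 assays, each run in duplicate.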

[31] = Oral bioavailability in Wistar rat at 10 mg/kg; format: ADME, organism-based; details: in vivo; summary of the method: as §3
[32] = tested on: Rattus norvegicus; assay: Reduction in amyloid beta 42 levels in rat CSF at 30 mg/kg, po measured at 6 hrs post dose by ELISA; format: functional; summary of the method: as §2
[33] = Total drug level in rat brain at 30 mg/kg, po measured at 6 hrs post dose; format: ADME, organism-based; details: read-out: Drug uptake; summary of the method: as §2
[34] = tested on: TK6; assay: Genotoxicity in p53-competent human TK6 cells in absence of S9 fraction by GADD45alpha GFP reporter assay; format: toxicity, cell-based; summary of the method: as §5
[35] = tested on: Brain; assay: Unbound drug level in rat brain at 30 mg/kg, po measured at 6 hrs post dose; format: ADME, organism-based; details: in vivo; summary of the method: as §2
[36] = Volume of distribution at steady state in Cynomolgus monkey at 1 mg/kg, iv; format: ADME, organism-based, Macaca fascicularis; details: in vivo, read-out: Vdss; summary of the method: as §4
[37] = tested on: Mus musculus; assay: Increase in amyloid beta 37 levels in mouse brain at 30 mg/kg, po measured at 0.5 to 24 hrs post dose by ELISA relative to control
[38] = Cmax in Wistar rat at 10 mg/kg, po; format: ADME, organism-based; set-up: dose 10 mg/kg, route oral; details: in vivo; summary of the method: as §3
[39] = Efflux ratio of permeability in human Caco2 cells; format: ADME, cell-based; details: Caco-2; summary of the method: as §1
[40] = Half life in Wistar rat at 1 mg/kg, iv; format: ADME, organism-based; details: in vivo; summary of the method: as §4
[41] = molecular target: T3, Cytochrome P450 1A2 (Homo sapiens, UniProt P05177); assay: Inhibition of CYP1A2 (unknown origin); format: ADME
T3 sequence (P05177 whole entry): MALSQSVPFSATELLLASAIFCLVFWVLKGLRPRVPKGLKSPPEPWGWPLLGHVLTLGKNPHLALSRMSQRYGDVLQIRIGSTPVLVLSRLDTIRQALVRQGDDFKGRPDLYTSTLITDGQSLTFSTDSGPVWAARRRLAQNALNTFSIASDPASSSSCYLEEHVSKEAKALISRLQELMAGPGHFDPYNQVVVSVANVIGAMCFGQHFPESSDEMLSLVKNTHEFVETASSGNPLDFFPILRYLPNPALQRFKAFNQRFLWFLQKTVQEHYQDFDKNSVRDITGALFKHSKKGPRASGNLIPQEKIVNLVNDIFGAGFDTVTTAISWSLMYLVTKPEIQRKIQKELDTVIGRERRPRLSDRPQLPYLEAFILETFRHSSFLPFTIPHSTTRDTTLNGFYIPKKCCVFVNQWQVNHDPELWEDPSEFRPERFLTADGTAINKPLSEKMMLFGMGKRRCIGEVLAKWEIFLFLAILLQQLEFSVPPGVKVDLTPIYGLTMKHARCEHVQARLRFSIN

[42] = tested on: Mus musculus; assay: Reduction in amyloid beta 42 levels in mouse brain at 90 mg/kg, po measured at 6 hrs post dose by ELISA; format: functional
Summary of the method: (§6)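 Mice dosed 90 mg/kg; brain Aβ42 lowering, total brain drug concentration and brain:plasma ratio measured 6 hours post-dose.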

[43] = Total drug uptake in mouse brain at 90 mg/kg, po measured at 6 hrs post dose; format: ADME, organism-based; details: read-out: Drug uptake; summary of the method: as §6
[44] = Ratio of drug level in brain to plasma in mouse at 90 mg/kg, po measured at 6 hrs post dose; format: ADME, organism-based; details: read-out: BPR; summary of the method: as §6

COc1nc(C2=NOC[C@H](c3cc4ccccc4o3)N2)ccc1-n1cnc(C)c1
IC50 [1]: > 25000 nM
IC50 [2]: 25000 nM
solubility at 1.5 h [3]: 84 µM (≈ 32.7 µg/mL)
Papp A→B [4]: 10 ×10⁻⁶ cm/s
Kp at 6 h [5]: 1.5
IC50 [6]: 8000 nM
Drug uptake(free) [7]: 427 nM
fold change (FC) [8]: 2.5
CL free [9]: 84 mL/min/kg
fold change (FC) [10]: 20
IC50 [11]: 2000 nM
inhibition in vivo at 30 mg/kg [12]: 30%
TDI [13]: Not Active
IC50 [14]: 15000 nM
F [15]: 136%
IC50 [16]: 17000 nM
AUClast [17]: 8.1 µM·h
Cmax [18]: 11 µM
clearance [19]: 5.8 mL/min/kg
AUC(0-t) [20]: 67.8 µM·h
half-life [21]: 1.5 h
CC50 [22]: > 72000 nM
Imax [23]: 45%
Activity [24]: Non-Toxic
Vd [25]: 1 L/kg
inhibition in vivo at 30 mg/kg [26]: 34%
fold change (FC) [27]: 3.2
concentration at 6 h [28]: 29.8 to 30 µM
inhibition in vivo at 30 mg/kg [29]: 43%
EC50 ([30]; Homo sapiens): 35 nM
bioavailability [31]: 93%
inhibition in vivo at 30 mg/kg [32]: 58%
concentration at 6 h [33]: 13.7 µM
Activity [34]: Non-Toxic
Drug uptake(free) [35]: 156 nM
Vd [36]: 0.9 L/kg
fold change (FC) [37]: 3.1
Cmax [38]: 7.3 µM
efflux ratio [39]: 1.1
half-life [40]: 2.2 h
IC50 [41]: 3000 nM

COc1cc(C2=NOC[C@H](COc3ccc(Cl)cc3C(F)(F)F)N2C)ccc1-n1cnc(C)c1
Activity [29]: inactive
EC50 ([30]; Homo sapiens): 113 nM

COc1nc(C2=NOC[C@@H]3[C@H](Oc4ccc(Cl)cc4C(F)(F)F)CCCN23)ccc1-n1cnc(C)c1
inhibition in vivo at 90 mg/kg [42]: 32%
CL free [9]: 4251 mL/min/kg
concentration at 6 h [43]: 36 µM
Kp at 6 h [44]: 0.6
EC50 ([30]; Homo sapiens): 15 nM

COc1nc(C2=NOC[C@H](COc3ccc(Cl)cc3C(F)(F)F)N2)ccc1-n1cnc(C)c1
CL free [9]: 3830 mL/min/kg
Activity [29]: inactive
EC50 ([30]; Homo sapiens): 27 nM

COc1nc(C2=NOCC3CN(c4ccc(Cl)cc4C(F)(F)F)CCN23)ccc1-n1cnc(C)c1 (single isomer, unassigned; (+))
EC50 [30]: 64 nM
